High-throughput results deposited in PubChem by several laboratories.
Hits are enriched below; roughly 4% of the tested compounds scored in any of these assays.
WT yeast gro inh = growth inhibition of WT yeast, mitochondrial fusion screen; mitochondrial fusion phenotypic screen, WT strain; inhibition, % at 10 µM; hit rate 2.1% among 190,000; in the data active means inhibition above about 58%; tested in S. cerevisiae
Pf gamet viab = inhibitors of late stage P. falciparum gametocyte viability; P. falciparum stage V gametocytes, ATP luminescence, 24 h; inhibition, % at 10.9 µM; hit rate 0.065% among 150,000; AID 743093;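 active means inhibition above the mean plus 3 SD of compounds within the control limits, set per campaign, cut at about 38% in these data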;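 further: 0% = DMSO wells and 100% = medium only without gametocytes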
bCat nuc transl = alters nuclear translocation of beta-catenin in HeLa cells; immunofluorescence imaging; hit rate 0.3% among 190,000; AID 1665; nuclear translocation activity, % at 5 µM;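 active means nuclear translocation activity above 50% at 5 µM, with a well cell count of 50 or more; inconclusive means wells under 50 cells across six images, flagged as toxic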;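 further: per-cell ratio of nuclear to cytoplasmic median beta-catenin stain intensity; plate controls were DMSO negative control for no effect and GSK-3 inhibitor IX positive control for full effect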
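Test system: HeLa cells, endogenous beta-catenin; Compound: single 5 µM dose plus 0.02–20 µM confirmation series; Times: compound exposure 24 h at 37°C; Signal: fluorescence imaging of beta-catenin antibody stain plus DAPI; Read-out: % activation, nuclear-to-cytoplasmic median beta-catenin signal ratio per cell.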
KCC2 mod = modulators of human KCC2 chloride dependent transport; Q9H2X9; KCC2 cells, thallium flux FluoZin-2 fluorescence; B-score of Tl+ flux slope (higher = more flux/activation; lower = inhibition) at 10 µM; hit rate 2.2% among 190,000; AID 1456;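 active means thallium flux slope and its plate-corrected score both differing from the plate sample mean at a set confidence after two filtering rounds, in either direction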;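 further: slope of fluorescence scaled to starting intensity during 10 to 20 s after thallium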
Target sequence (Q9H2X9 whole entry, looked up): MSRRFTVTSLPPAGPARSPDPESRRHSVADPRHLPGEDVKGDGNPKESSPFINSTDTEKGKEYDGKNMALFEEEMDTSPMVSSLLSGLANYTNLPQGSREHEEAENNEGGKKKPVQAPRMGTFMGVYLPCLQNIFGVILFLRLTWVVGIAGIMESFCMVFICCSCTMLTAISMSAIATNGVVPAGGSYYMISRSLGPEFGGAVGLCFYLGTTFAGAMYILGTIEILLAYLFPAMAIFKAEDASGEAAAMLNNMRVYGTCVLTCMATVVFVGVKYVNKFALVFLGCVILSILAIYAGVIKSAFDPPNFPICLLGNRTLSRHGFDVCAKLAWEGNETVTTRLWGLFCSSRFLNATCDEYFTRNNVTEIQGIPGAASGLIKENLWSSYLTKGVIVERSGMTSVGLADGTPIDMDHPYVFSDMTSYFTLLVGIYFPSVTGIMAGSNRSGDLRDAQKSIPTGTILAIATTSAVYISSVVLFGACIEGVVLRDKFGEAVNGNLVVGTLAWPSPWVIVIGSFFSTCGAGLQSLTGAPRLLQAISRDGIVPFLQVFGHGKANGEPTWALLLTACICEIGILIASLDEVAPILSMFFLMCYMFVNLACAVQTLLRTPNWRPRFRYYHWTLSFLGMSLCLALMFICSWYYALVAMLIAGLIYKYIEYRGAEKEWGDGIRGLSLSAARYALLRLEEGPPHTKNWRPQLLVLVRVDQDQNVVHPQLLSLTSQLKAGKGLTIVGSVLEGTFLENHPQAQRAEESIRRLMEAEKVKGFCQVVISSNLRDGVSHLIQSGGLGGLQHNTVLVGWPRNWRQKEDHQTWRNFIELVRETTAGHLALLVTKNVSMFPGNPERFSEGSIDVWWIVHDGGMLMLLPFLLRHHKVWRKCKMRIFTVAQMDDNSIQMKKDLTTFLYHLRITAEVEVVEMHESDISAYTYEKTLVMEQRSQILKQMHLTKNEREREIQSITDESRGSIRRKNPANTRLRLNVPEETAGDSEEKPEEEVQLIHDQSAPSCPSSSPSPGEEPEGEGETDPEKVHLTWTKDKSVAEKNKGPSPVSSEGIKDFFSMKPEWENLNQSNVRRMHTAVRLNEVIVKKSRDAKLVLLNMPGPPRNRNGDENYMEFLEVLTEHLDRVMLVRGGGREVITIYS
MT stabilizer = stabilizes microtubules in HeLa cells | AID 2205 | % tubulin-high responders, % at 10 µM | hit rate 0.83% among 200,000 | HeLa tubulin immunostaining HCS, 24 h; share of cells brighter than vehicle mean+2SD;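 active means plate Z-score above 3 for both tubulin-high and condensed-nucleus cell shares, with cell loss under 80%, at 10 µM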;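 further: anti alpha tubulin signal scored within the nucleus-defined area of each cell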
KCC2 secondary = confirmation of human KCC2 transport modulators. HEK293-KCC2, thallium flux, FluoZin2 fluorescence; stronger effect = higher value. hit rate 15% among 3,700. normalised thallium flux (F/F0 slope) at 10 µM. shares compounds with KCC2 mod. AID 1713;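 active means thallium flux slope above the same plate's solvent-only control mean plus 3 SD; inconclusive means the two replicate wells disagree; inactive means no significant difference from solvent-only control wells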
KCC2 bumet counter = thallium flux persisting under bumetanide in KCC2 cells, counter-screen secondary assay; shares compounds with KCC2 mod; AID 1714; HEK293-KCC2 + bumetanide/ouabain, thallium flux FluoZin2; stronger effect = higher value; normalized thallium flux at 10 µM; hit rate 49% among 3,700;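 active means thallium entry rate above the same plate's blocked-transporter control wells by more than 3 SD; inconclusive means the two repeat wells disagree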;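 further: raw slope of fluorescence over initial fluorescence between 10 and 20 s after thallium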
KCC2 secondary2 = KCC2 (human) modulation, second secondary assay. shares compounds with KCC2 mod. HEK293-KCC2, thallium flux FluoZin2 fluorescence; actives lie on both sides; F/F0 rise rate, 10–20 s post-thallium. normalized thallium flux at 10 µM. hit rate 23% among 3,700;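 active means thallium flux slope more than 3 SD above or below the plate's solvent-only control mean, mostly below; inconclusive means the two repeat wells disagreed; inactive means no significant shift from solvent-only controls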;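 further: raw slope with 0.1% DMSO as baseline and bumetanide as block control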
HEK counter1 = acts in parental HEK cells, KCC2 counter-screen. shares compounds with KCC2 mod. HEK293 parental cells, thallium flux FluoZin2, ouabain; baseline-ratio fluorescence slope, 10–20 s after thallium. thallium flux rate (normalised fluorescence) at 10 µM. hit rate 46% among 3,700;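 active means thallium flux rate significantly above the same plate's solvent-only control wells, beyond their mean plus 3 SD; inconclusive means the two replicate wells gave conflicting results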
KCC2 ouabain = modulates human KCC2 on retest with ouabain; shares compounds with KCC2 mod; hit rate 48% among 3,700; raw Tl+ flux slope (below DMSO = inhibition, above = activation) at 10 µM; HEK293-KCC2, thallium flux FluoZin2 fluorescence; bidirectional: low = inhibitor, high = activator;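 active means thallium flux slope beyond 3 SD from same-plate DMSO control mean in most replicates, usually higher, sometimes lower; inconclusive means repeat tests gave conflicting results; inactive means no significant difference from controls in most replicates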;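 further: slope of initial-normalized fluorescence between seconds 10 and 20 after thallium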
HEK293 Tl flux2 = counter-screen for KCC2 modulators: effect in parental HEK293 cells; hit rate 33% among 3,700; thallium flux slope at 10 µM; AID 1718; thallium flux FluoZin-2 fluorescence slope; shares compounds with KCC2 mod;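 active means thallium flux slope above the same plate's solvent-control mean plus 3 SD in both duplicate wells; inconclusive means duplicate wells that disagreed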;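 further: run without ouabain in cells lacking the KCC2 cotransporter; slope of fluorescence scaled to its starting value between 10 and 20 s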
* = called active by the depositor; ? = inconclusive; · = no result given.

SMILES	WT yeast gro inh	Pf gamet viab	bCat nuc transl	KCC2 mod	MT stabilizer	KCC2 secondary	KCC2 bumet counter	KCC2 secondary2	HEK counter1	KCC2 ouabain	HEK293 Tl flux2
COC(=O)n1c(=S)oc2cc(Cl)ccc21	15	·	·	3*	4	0.018*	0.023*	0.035	0.015*	0.029*	0.012
O=C(Cn1nnc(-c2ccccc2)n1)N/N=C/c1ccco1	-2	8	-1	1.4	4	·	·	·	·	·	·
O=C(N/N=C/c1ccc2c(c1)OCO2)c1ccc2ccccc2n1	10	·	2	4.9*	4	0.017	0.018*	0.032	0.012*	0.02*	0.016*
COCCCNC(=O)c1ccccc1Oc1ccccc1	0	9	-4	0.78	2	·	·	·	·	·	·
Cc1cccn2cc(COc3cccc([N+](=O)[O-])c3)nc12	-6	-12	-2	-4.8	2	·	·	·	·	·	·
CC(C)(C)c1ccc(COc2ccsc2C(=O)O)cc1	4	-12	-1	-2.8*	2	0.01	0.0072	0.029	0.0075	0.019	?
COC(=O)c1cccnc1NC(=S)NC1CCCCC1	8	8	-2	121*	3	0.012*	0.13*	0.098*	0.1*	0.098*	0.1*
COc1cc(OC)cc(-c2c(-c3cccs3)c3cc(-c4ccc(OCc5ccccc5)cc4)ccc3n2C)c1	·	5	·	·	·	·	·	·	·	·	·
c1cc2c(cc1-c1csc(NNC3=NCCCCC3)n1)OCCO2	30	-9	0	3.6*	3	0.0075	0.0055	0.034	0.008	0.019	0.011
CCOc1ccccc1N1CCN(C(=O)/C=C/c2cccc([N+](=O)[O-])c2)CC1	10	·	-4	-3.8*	3	0.0054	0.0048	0.027*	0.0057*	0.017*	?
O=C(O)CC/C(=C\c1ccc(N2CCOCC2)c([N+](=O)[O-])c1)c1nc2ccccc2s1	-10	-9	-2	-8.5*	4	0.0057	0.0048	0.021*	0.0074	?	0.011
CCc1nnc(NC(=O)c2ccc3ccccc3n2)s1	48	16	0	6.4*	3	?	0.027*	0.031	0.013*	?	0.011*
COc1ccc(NC(=O)Cn2c(=O)sc3ccccc32)c(OC)c1	-12	·	-2	-2.9*	2	0.008	0.0049	0.028	?	0.018	0.0092
O=C(CSc1nnc(SCc2ccc(Cl)cc2)s1)c1ccc2c(c1)OCO2	19	23	3	-4.1	5	·	·	·	·	·	·
Cn1c(/N=C/c2ccc3c(c2)OCO3)nc2ccccc21	43	8	-2	-3.1*	3	0.0075	0.0044	?	0.0073	0.017*	0.01
COc1ccc(CC(=O)Nc2c3c(nn2-c2ccccc2C)CS(=O)C3)cc1 (stereo not given)	0	·	0	-1.4	4	·	·	·	·	·	·
Cc1ccc(NC(=O)CN(C)C(=O)CCCN2C(=O)c3ccccc3C2=O)cc1	-5	·	-2	-3.1*	2	0.011	0.0072	0.037	0.0046	0.021	0.012
O=C(c1ccncc1)N1CCN(c2ccc(F)cc2)CC1	-3	17	-2	-0.4	1	·	·	·	·	·	·
CC(C)CCn1c(COc2ccccc2)n[nH]c1=S	30	10	-3	6.2*	2	0.0096	0.03*	0.029	0.014*	0.026	0.011*
COC(=O)c1ccc2c(=O)n(-c3ccccc3)c(=S)[nH]c2c1	-3	-19	-1	11*	6	0.018	0.022*	0.034	0.021*	0.025*	0.023*
COc1ccc(C(=O)NC(C)c2nnc(SCC(=O)Nc3nc(C)cs3)n2C)cc1 (stereo not given)	-4	-18	0	0.94	0	·	·	·	·	·	·
CC(C)c1onc(C(=O)NCc2ccccc2)c1[N+](=O)[O-]	11	19	-1	0.4	5	·	·	·	·	·	·
CC(C)(C)n1cnc2cc(NCc3cccs3)ccc21	1	0	1	-0.45	3	·	·	·	·	·	·
NS(=O)(=O)c1ccc(NC(=O)NC2CCCCC2)cc1	5	5	-4	3.2*	2	0.0093	0.0061	0.031	0.0081	0.019	0.01
COCCN1C(=O)N[C@@H](CCc2ccccc2)C(C(C)=O)=C1C	-9	·	·	6*	3	0.0066	0.0047	0.025*	0.0074	0.018	0.01
SMILES	WT yeast gro inh	Pf gamet viab	bCat nuc transl	KCC2 mod	MT stabilizer	KCC2 secondary	KCC2 bumet counter	KCC2 secondary2	HEK counter1	KCC2 ouabain	HEK293 Tl flux2
CC(=O)COc1cc(C)cc2oc(=O)cc(-c3ccccc3)c12	-18	11	0	0.76	3	·	·	·	·	·	·
c1ccc(Cc2c[nH]c3ccccc23)cc1	·	18	·	·	·	·	·	·	·	·	·
Cc1nc(N/N=C/c2ccccn2)sc1C	47	-29	-2	-0.98	9	·	·	·	·	·	·
O=C(NNC(=O)c1ccc(Oc2ccc(C3SCCS3)cc2)o1)c1ccc(Cl)cc1	·	-11	0	5.4*	·	0.0081	0.026*	0.031	0.01*	0.032*	0.01*
CCc1ccc(OCC(=O)NNC(=O)CSc2ncnc3sc(C)c(C)c23)cc1	0	·	0	4.5*	5	?	0.015*	0.029	0.01*	?	0.0098
C/C(N)=C(/C#N)C(=O)CSc1nnc(SCc2ccc(Cl)cc2)s1	20	·	1	·	4	0.007	0.0071	0.032	0.0041	?	0.012
O=c1c2cc(Br)ccc2[nH]c(=S)n1Cc1ccccn1	-3	-31	1	35*	2	?	0.071*	0.044*	0.046*	0.057*	0.021*
COc1ccc(CCNC(=O)C2CCCN(S(=O)(=O)c3cccc4nonc34)C2)cc1OC (stereo not given)	-15	20	-1	·	1	0.0058	0.0053	0.032	0.0084	0.019	0.011
COc1cccc(-c2ccc(C#N)c(OC(=O)c3ccc(Cl)cc3)n2)c1	-6	·	-1	·	1	·	·	·	·	·	·
N#C/C(=C\c1ccc(-c2cccc([N+](=O)[O-])c2)o1)C(=O)Nc1nc(-c2cccs2)cs1	·	-9	0	4*	·	0.0096	0.0099*	0.033	0.018*	?	0.011
CC(=O)Oc1ccc2c(C)cc(=O)[nH]c2c1	-4	·	0	·	2	·	·	·	·	·	·
O=C(CCNC(=O)Cn1ccc2ccccc2c1=O)NCCN1CCN(c2ccccc2F)CC1	·	-2	·	0.0089	3	·	·	·	·	·	·
CCOC(CNC(=O)Cc1c(C)nc2c(-c3ccccc3)c(C)nn2c1C)OCC	1	2	-1	-0.46	2	·	·	·	·	·	·
O=C(NCCCN1CCOCC1)C(C(=O)NCCCN1CCOCC1)c1ncc(C(F)(F)F)cc1Cl	9	·	0	0.33	1	·	·	·	·	·	·
